Source: ChEMBL document CHEMBL4627359, “Design, synthesis and biological evaluation of spiropyrazolopyridone derivatives as potent dengue virus inhibitors” (Bioorg Med Chem Lett, 2020)

Tests used:
dengue virus type 1 = test: Antiviral activity against DENV1 infected in human Huh7 cells; type: functional, organism-based; conditions: Huh-7
Summary of the method: (§1)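 Huh7 cells stably carrying a DENV replicon (serotype 1, 2, 3 or 4) with Renilla luciferase and neomycin-resistance genes. Seeded at 10k/well, incubated overnight at 37 °C in 5% CO₂, then given 2-fold serial compound dilutions in duplicate. After 48 h, luciferase was read with EnduRen live-cell substrate. EC50 came from four-parameter logistic fits of dose-response curves.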

dengue virus type 2 = test: Antiviral activity against DENV2 infected in human Huh7 cells; type: functional, organism-based; conditions: Huh-7; summary of the method: as §1
dengue virus type 3 = test: Antiviral activity against DENV3 infected in human Huh7 cells; type: functional, organism-based; conditions: Huh-7; summary of the method: as §1
dengue virus type 4 = test: Antiviral activity against DENV4 infected in human Huh7 cells; type: functional, organism-based; conditions: Huh-7; summary of the method: as §1
Huh-7 = test: Cytotoxicity against human HuH7 cells infected with DENV2 assessed as reduction in cell viability; type: cell-based
Summary of the method: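 Cytotoxicity was read in Huh7 cells stably carrying the DENV-2 Renilla luciferase replicon. Cells were seeded at 10k/well, incubated overnight at 37 °C in 5% CO₂, then given 2-fold serial compound dilutions in duplicate for 48 h. After the live-cell luciferase read, CellTiter-Glo was added to the same wells to measure viability.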

Row | Structure (SMILES) | EC50 (dengue virus type 1) | EC50 (dengue virus type 2) | EC50 (dengue virus type 3) | EC50 (dengue virus type 4) | CC50 (Huh-7)
1 | O=C1CC2(C(=O)Nc3ccc(Cl)cc32)c2cnn(Cc3ccc(Cl)c(Cl)c3)c2N1 (stereo not drawn) | 1800 nM | 62 nM | > 5000 nM | > 5000 nM | > 10000 nM
2 | O=C1CC2(C(=O)Nc3ccc(Cl)cc32)c2cnn(Cc3ccc(Cl)cc3F)c2N1 (stereo not drawn) | 2300 nM | 140 nM | 390 nM | > 5000 nM | > 10000 nM
3 | Cc1nn(Cc2ccc(Cl)cc2)c2c1C1(CC(=O)N2)C(=O)Nc2ccc(Cl)cc21 (stereo not drawn) | 2500 nM | 1800 nM | 25 nM | > 5000 nM | > 10000 nM
4 | O=C1CC2(C(=O)Nc3ccc(Cl)cc32)c2cnn(Cc3ccc(Cl)cc3)c2N1 (stereo not drawn) | 2400 nM | 110 nM | 6 nM | > 10000 nM | > 10000 nM
5 | NC(=O)C1C(=O)Nc2c(cnn2Cc2ccc(Cl)cc2)C12C(=O)Nc1ccc(Cl)cc12 (stereo not drawn) |  | 3200 nM |  |  | 50000 nM
6 | CS(=O)(=O)c1ccc(Cn2ncc3c2NC(=O)CC32C(=O)Nc3ccc(Cl)cc32)cc1 (stereo not drawn) |  | > 5000 nM |  |  | 
7 | CC(=O)C1C(=O)Nc2c(cnn2Cc2ccc(Cl)cc2)C12C(=O)Nc1ccc(Cl)cc12 (stereo not drawn) |  | > 10000 nM |  |  | > 20000 nM
8 | N#CC1C(=O)Nc2c(cnn2Cc2ccc(Cl)cc2)C12C(=O)Nc1ccc(Cl)cc12 (stereo not drawn) |  | 8600 nM |  |  | 50000 nM
9 | O=C1CC2(C(=O)Nc3ccc(Cl)cc32)c2cn(Cc3ccc(Cl)c(Cl)c3)nc2N1 (stereo not drawn) |  | 1100 nM |  |  | > 10000 nM
10 | O=C1CC2(C(=O)Nc3ccc(Cl)cc32)c2cnn(Cc3ccc(C(=O)O)cc3)c2N1 (stereo not drawn) |  | > 5000 nM |  |  | 
11 | O=C1CC2(C(=O)Nc3ccc(Cl)cc32)c2cnn(Cc3ccc(Cl)c(F)c3)c2N1 (stereo not drawn) | 1800 nM | 50 nM | 19 nM | > 5000 nM | > 10000 nM
12 | COC(=O)c1ccc(Cn2ncc3c2NC(=O)CC32C(=O)Nc3ccc(Cl)cc32)cc1 (stereo not drawn) |  | > 5000 nM |  |  | 
13 | O=C1CC2(C(=O)Nc3ccc(Cl)cc32)c2cnn(Cc3ccc(C(F)(F)F)cc3C(F)(F)F)c2N1 (stereo not drawn) | 1600 nM | 38 nM | 17 nM | > 5000 nM | > 10000 nM
14 | N#Cc1cn(Cc2ccc(Cl)cc2)c2c1C1(CC(=O)N2)C(=O)Nc2ccc(Cl)cc21 (stereo not drawn) |  | > 5000 nM |  |  | 
15 | O=C1CC2(C(=O)Nc3ccc(Cl)cc32)c2cn(Cc3ccc(Cl)cc3)nc2N1 (stereo not drawn) |  | 4400 nM |  |  | > 10000 nM
16 | N#Cc1ccc(Cn2ncc3c2NC(=O)CC32C(=O)Nc3ccc(Cl)cc32)cc1 (stereo not drawn) |  | > 5000 nM |  |  | 
17 | O=C1CC2(C(=O)Nc3ccc(Cl)cc32)c2cnn(Cc3ccc(F)cc3)c2N1 (stereo not drawn) |  | 4200 nM |  |  | 
18 | O=C1CC2(C(=O)Nc3ccc(Cl)cc32)c2c(C3CC3)nn(Cc3ccc(Cl)cc3)c2N1 (stereo not drawn) |  | 1900 nM |  |  | > 10000 nM
